Measured values: ChEMBL document CHEMBL1687785, “ampG gene of Pseudomonas aeruginosa and its role in β-lactamase expression” (2010)

How the values were obtained:
[1] = molecular target: Beta-lactamase (Pseudomonas aeruginosa (strain ATCC 15692 / PAO1 / 1C / PRS 101 / LMG12228)) (UniProt P24735); assay: Activity of ampG deficient Pseudomonas aeruginosa PAK AmpC assessed as nitrocefin hydrolyzed per mg of protein at 25 ug/ml by UV spectrophotometry
How it was run: (§1)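 P. aeruginosa cells induced 2 h with cefoxitin (1, 10 or 25 μg/ml; uninduced control). Crude extracts prepared by sonication. β-Lactamase measured by UV spectrophotometry with 100 μM nitrocefin as substrate. Specific activity given as nmol nitrocefin hydrolyzed per min per mg protein at 30°C, with protein by BCA against BSA standard. Triplicate inductions, averaged.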

[2] = molecular target: Beta-lactamase (Pseudomonas aeruginosa (strain ATCC 15692 / PAO1 / 1C / PRS 101 / LMG12228)) (UniProt P24735); assay: Activity of ampG deficient Pseudomonas aeruginosa PAO1 AmpC assessed as nitrocefin hydrolyzed per mg of protein at 10 ug/ml by UV spectrophotometry; how it was run: as §1
[3] = molecular target: Beta-lactamase (Pseudomonas aeruginosa (strain ATCC 15692 / PAO1 / 1C / PRS 101 / LMG12228)) (UniProt P24735); assay: Activity of ampD, […], ampDh2 deficient Pseudomonas aeruginosa PAO1 AmpC assessed as nitrocefin hydrolyzed per mg of protein at 25 ug/ml by UV spectrophotometry; how it was run: as §1
[4] = molecular target: Beta-lactamase (Pseudomonas aeruginosa (strain ATCC 15692 / PAO1 / 1C / PRS 101 / LMG12228)) (UniProt P24735); assay: Activity of Pseudomonas aeruginosa PAO1 AmpC assessed as nitrocefin hydrolyzed per mg of protein at 10 ug/ml by UV spectrophotometry; how it was run: as §1
[5] = molecular target: Beta-lactamase (Pseudomonas aeruginosa (strain ATCC 15692 / PAO1 / 1C / PRS 101 / LMG12228)) (UniProt P24735); assay: Activity of Pseudomonas aeruginosa PAO1 AmpC assessed as nitrocefin hydrolyzed per mg of protein at 1 ug/ml by UV spectrophotometry; how it was run: as §1
[6] = molecular target: Beta-lactamase (Pseudomonas aeruginosa (strain ATCC 15692 / PAO1 / 1C / PRS 101 / LMG12228)) (UniProt P24735); assay: Activity of Pseudomonas aeruginosa PAK AmpC assessed as nitrocefin hydrolyzed per mg of protein at 25 ug/ml by UV spectrophotometry; how it was run: as §1
[7] = molecular target: Beta-lactamase (Pseudomonas aeruginosa (strain ATCC 15692 / PAO1 / 1C / PRS 101 / LMG12228)) (UniProt P24735); assay: Activity of ampD, ampDh2, ampDh3 and ampG deficient Pseudomonas aeruginosa PAO1 AmpC at 50 ug/ml assessed as nitrocefin substrate hydrolysis per mg of protein after 2 hrs by UV spectrophotometry
How it was run: (§2)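 P. aeruginosa cells induced 2 h with […] cefoxitin. Crude sonicated extracts assayed by UV spectrophotometry with 100 μM nitrocefin substrate. Specific activity is nmol nitrocefin hydrolyzed per min per mg protein at 30°C, with protein by BCA against BSA standard. Triplicate inductions, averaged.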

[8] = molecular target: Beta-lactamase (Pseudomonas aeruginosa (strain ATCC 15692 / PAO1 / 1C / PRS 101 / LMG12228)) (UniProt P24735); assay: Activity of ampD, […], ampDh2 and ampG deficient Pseudomonas aeruginosa PAO1 AmpC assessed as nitrocefin hydrolyzed per mg of protein at 1 ug/ml by UV spectrophotometry; how it was run: as §1
[9] = molecular target: Beta-lactamase (Pseudomonas aeruginosa (strain ATCC 15692 / PAO1 / 1C / PRS 101 / LMG12228)) (UniProt P24735); assay: Activity of ampG deficient Pseudomonas aeruginosa PAO1 AmpC at 50 ug/ml assessed as nitrocefin substrate hydrolysis per mg of protein after 2 hrs by UV spectrophotometry; how it was run: as §2
[10] = molecular target: Beta-lactamase (Pseudomonas aeruginosa (strain ATCC 15692 / PAO1 / 1C / PRS 101 / LMG12228)) (UniProt P24735); assay: Activity of Pseudomonas aeruginosa PAK AmpC assessed as nitrocefin hydrolyzed per mg of protein at 10 ug/ml by UV spectrophotometry; how it was run: as §1
[11] = molecular target: Beta-lactamase (Pseudomonas aeruginosa (strain ATCC 15692 / PAO1 / 1C / PRS 101 / LMG12228)) (UniProt P24735); assay: Activity of ampD, […], ampDh2 and ampG deficient Pseudomonas aeruginosa PAO1 AmpC assessed as nitrocefin hydrolyzed per mg of protein at 10 ug/ml by UV spectrophotometry; how it was run: as §1
[12] = molecular target: Beta-lactamase (Pseudomonas aeruginosa (strain ATCC 15692 / PAO1 / 1C / PRS 101 / LMG12228)) (UniProt P24735); assay: Activity of ampD, […], ampDh2 deficient Pseudomonas aeruginosa PAO1 AmpC assessed as nitrocefin hydrolyzed per mg of protein at 10 ug/ml by UV spectrophotometry; how it was run: as §1
[13] = molecular target: Beta-lactamase AmpC (Enterobacter cloacae) (UniProt P05364); assay: Activity of tetracycline resistant Escherichia coli SNO301-1 AmpC harboring pEC1C carrying ampC, ampR from Enterobacter cloacae at 50 ug/ml assessed as nitrocefin substrate hydrolysis per mg of protein after 2 hrs by UV spectrophotometry
[14] = molecular target: Beta-lactamase (Pseudomonas aeruginosa (strain ATCC 15692 / PAO1 / 1C / PRS 101 / LMG12228)) (UniProt P24735); assay: Activity of ampD, ampDh2, ampDh3 and ampG deficient Pseudomonas aeruginosa PAO1 AmpC harboring pZY0901 conferring resistance to gentamycin at 50 ug/ml assessed as nitrocefin substrate hydrolysis per mg of protein after 2 hrs by UV spectrophotometry; how it was run: as §2
[15] = molecular target: Beta-lactamase (Pseudomonas aeruginosa (strain ATCC 15692 / PAO1 / 1C / PRS 101 / LMG12228)) (UniProt P24735); assay: Activity of Pseudomonas aeruginosa PAK AmpC assessed as nitrocefin hydrolyzed per mg of protein at 1 ug/ml by UV spectrophotometry; how it was run: as §1
[16] = molecular target: Beta-lactamase (Pseudomonas aeruginosa (strain ATCC 15692 / PAO1 / 1C / PRS 101 / LMG12228)) (UniProt P24735); assay: Activity of ampD, […], ampDh2 deficient Pseudomonas aeruginosa PAO1 AmpC assessed as nitrocefin hydrolyzed per mg of protein at 1 ug/ml by UV spectrophotometry; how it was run: as §1
[17] = molecular target: Beta-lactamase (Pseudomonas aeruginosa (strain ATCC 15692 / PAO1 / 1C / PRS 101 / LMG12228)) (UniProt P24735); assay: Activity of Pseudomonas aeruginosa PAO1 AmpC assessed as nitrocefin hydrolyzed per mg of protein at 25 ug/ml by UV spectrophotometry; how it was run: as §1
[18] = molecular target: Beta-lactamase (Pseudomonas aeruginosa (strain ATCC 15692 / PAO1 / 1C / PRS 101 / LMG12228)) (UniProt P24735); assay: Activity of ampG deficient Pseudomonas aeruginosa PAK AmpC assessed as nitrocefin hydrolyzed per mg of protein at 10 ug/ml by UV spectrophotometry; how it was run: as §1
[19] = molecular target: Beta-lactamase AmpC (Enterobacter cloacae) (UniProt P05364); assay: Activity of kanamycin resistant Escherichia coli SNO301-1 AmpC harboring pEC1C carrying ampC, ampR from Enterobacter cloacae at 50 ug/ml assessed as nitrocefin substrate hydrolysis per mg of protein after 2 hrs by UV spectrophotometry
[20] = molecular target: Beta-lactamase (Pseudomonas aeruginosa (strain ATCC 15692 / PAO1 / 1C / PRS 101 / LMG12228)) (UniProt P24735); assay: Activity of Pseudomonas aeruginosa PAO1 AmpC at 50 ug/ml assessed as nitrocefin substrate hydrolysis per mg of protein after 2 hrs by UV spectrophotometry; how it was run: as §2
[21] = molecular target: Beta-lactamase (Pseudomonas aeruginosa (strain ATCC 15692 / PAO1 / 1C / PRS 101 / LMG12228)) (UniProt P24735); assay: Activity of ampD, […], ampDh2 deficient Pseudomonas aeruginosa PAO1 AmpC at 50 ug/ml assessed as nitrocefin substrate hydrolysis per mg of protein after 2 hrs by UV spectrophotometry; how it was run: as §2
[22] = molecular target: Beta-lactamase (Pseudomonas aeruginosa (strain ATCC 15692 / PAO1 / 1C / PRS 101 / LMG12228)) (UniProt P24735); assay: Activity of ampG deficient Pseudomonas aeruginosa PAK AmpC assessed as nitrocefin hydrolyzed per mg of protein at 1 ug/ml by UV spectrophotometry; how it was run: as §1
[23] = molecular target: Beta-lactamase AmpC (Enterobacter cloacae) (UniProt P05364); assay: Activity of gentamycin resistant Escherichia coli SNO301-1 AmpC harboring pEC1C carrying ampC, ampR from Enterobacter cloacae at 50 ug/ml assessed as nitrocefin substrate hydrolysis per mg of protein after 2 hrs by UV spectrophotometry
[24] = molecular target: Beta-lactamase (Pseudomonas aeruginosa (strain ATCC 15692 / PAO1 / 1C / PRS 101 / LMG12228)) (UniProt P24735); assay: Activity of ampG deficient Pseudomonas aeruginosa PAO1 AmpC assessed as nitrocefin hydrolyzed per mg of protein at 25 ug/ml by UV spectrophotometry; how it was run: as §1
[25] = molecular target: Beta-lactamase (Pseudomonas aeruginosa (strain ATCC 15692 / PAO1 / 1C / PRS 101 / LMG12228)) (UniProt P24735); assay: Activity of ampD, […], ampDh2 and ampG deficient Pseudomonas aeruginosa PAO1 AmpC assessed as nitrocefin hydrolyzed per mg of protein at 25 ug/ml by UV spectrophotometry; how it was run: as §1
[26] = molecular target: Beta-lactamase (Pseudomonas aeruginosa (strain ATCC 15692 / PAO1 / 1C / PRS 101 / LMG12228)) (UniProt P24735); assay: Activity of ampG deficient Pseudomonas aeruginosa PAO1 AmpC assessed as nitrocefin hydrolyzed per mg of protein at 1 ug/ml by UV spectrophotometry; how it was run: as §1
[27] = molecular target: Beta-lactamase (Pseudomonas aeruginosa (strain ATCC 15692 / PAO1 / 1C / PRS 101 / LMG12228)) (UniProt P24735); assay: Activity of ampG deficient Pseudomonas aeruginosa PAK AmpC harboring pZY0901 conferring resistance to gentamycin at 50 ug/ml assessed as nitrocefin substrate hydrolysis per mg of protein after 2 hrs by UV spectrophotometry; how it was run: as §2
[28] = molecular target: Beta-lactamase (Pseudomonas aeruginosa (strain ATCC 15692 / PAO1 / 1C / PRS 101 / LMG12228)) (UniProt P24735); assay: Activity of Pseudomonas aeruginosa PAK AmpC at 50 ug/ml assessed as nitrocefin substrate hydrolysis per mg of protein after 2 hrs by UV spectrophotometry; how it was run: as §2
[29] = molecular target: Beta-lactamase (Pseudomonas aeruginosa (strain ATCC 15692 / PAO1 / 1C / PRS 101 / LMG12228)) (UniProt P24735); assay: Activity of ampG deficient Pseudomonas aeruginosa PAK AmpC harboring pZY0908 conferring resistance to gentamycin at 50 ug/ml assessed as nitrocefin substrate hydrolysis per mg of protein after 2 hrs by UV spectrophotometry; how it was run: as §2
[30] = molecular target: Beta-lactamase (Pseudomonas aeruginosa (strain ATCC 15692 / PAO1 / 1C / PRS 101 / LMG12228)) (UniProt P24735); assay: Activity of ampG deficient Pseudomonas aeruginosa PAK AmpC at 50 ug/ml assessed as nitrocefin substrate hydrolysis per mg of protein after 2 hrs by UV spectrophotometry; how it was run: as §2

Chain of Beta-lactamase (Pseudomonas aeruginosa (strain ATCC 15692 / PAO1 / 1C / PRS 101 / LMG12228)) (P24735 27-397 limits assumed): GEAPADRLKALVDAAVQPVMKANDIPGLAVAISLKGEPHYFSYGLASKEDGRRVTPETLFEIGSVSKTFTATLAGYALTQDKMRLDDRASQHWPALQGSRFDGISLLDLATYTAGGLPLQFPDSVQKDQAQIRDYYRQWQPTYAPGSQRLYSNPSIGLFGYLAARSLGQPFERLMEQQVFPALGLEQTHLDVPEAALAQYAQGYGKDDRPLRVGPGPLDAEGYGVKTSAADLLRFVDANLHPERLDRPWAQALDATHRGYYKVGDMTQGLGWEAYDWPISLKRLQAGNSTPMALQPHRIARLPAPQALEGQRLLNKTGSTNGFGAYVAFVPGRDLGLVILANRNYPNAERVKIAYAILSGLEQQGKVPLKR
Chain of Beta-lactamase AmpC (Enterobacter cloacae) (P05364 whole entry, looked up): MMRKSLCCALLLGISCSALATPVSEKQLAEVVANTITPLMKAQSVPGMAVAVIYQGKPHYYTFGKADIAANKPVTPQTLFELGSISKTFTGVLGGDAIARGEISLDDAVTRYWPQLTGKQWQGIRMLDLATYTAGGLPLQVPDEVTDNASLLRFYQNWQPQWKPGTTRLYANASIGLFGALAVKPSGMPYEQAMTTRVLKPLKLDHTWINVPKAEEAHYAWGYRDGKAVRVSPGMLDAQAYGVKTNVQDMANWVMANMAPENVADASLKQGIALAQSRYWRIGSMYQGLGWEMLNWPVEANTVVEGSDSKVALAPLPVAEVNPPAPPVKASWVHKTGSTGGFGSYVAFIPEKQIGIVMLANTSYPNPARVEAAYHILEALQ

Molecule CO[C@@]1(NC(=O)Cc2cccs2)C(=O)N2C(C(=O)O)=C(COC(N)=O)CS[C@@H]21 has an Activity [1] of 0 nmol/min, an Activity [2] of 10 nmol/min and an Activity [3] of 3020 nmol/min. The Activity [4] was 165 nmol/min, the Activity [5] was 36 nmol/min and the Activity [6] was 1070 nmol/min. The Activity [7] was 0 nmol/min, the Activity [8] was 4 nmol/min and the Activity [9] was 0 nmol/min. For the same molecule, the Activity [10] was 747 nmol/min, the Activity [11] was 8 nmol/min and the Activity [12] was 3010 nmol/min. For the same molecule, the Activity [13] was 38 nmol/min, the Activity [14] was 8130 nmol/min and the Activity [15] was 152 nmol/min. The Activity [16] was 2980 nmol/min, the Activity [17] was 372 nmol/min and the Activity [18] was 5 nmol/min. For the same molecule, the Activity [19] was 3600 nmol/min, the Activity [20] was 879 nmol/min and the Activity [21] was 3440 nmol/min. It also gave an Activity [22] of 2 nmol/min, an Activity [23] of 3250 nmol/min and an Activity [24] of 0 nmol/min. For the same molecule, the Activity [25] was 0 nmol/min, the Activity [26] was 3 nmol/min and the Activity [27] was 2570 nmol/min. It also gave an Activity [28] of 1220 nmol/min, an Activity [29] of 1300 nmol/min and an Activity [30] of 0 nmol/min.
